Calls of active or inactive are those of the source. The rule behind the calls is not given here.
How the values were obtained:
[1] = target: Beta-2 adrenergic receptor (Cavia porcellus) (UniProt Q8K4Z4)
[2] = target: Beta-1 adrenergic receptor (Cavia porcellus) (UniProt B0FL73)
[3] = target: Beta-1 adrenergic receptor (Rattus norvegicus) (UniProt P18090); assay: Beta-1 adrenergic receptor blockade measured as inhibition of tachycardia caused by isoprenaline in anesthetized rats when administered intravenously; type: functional
Sequence of Beta-1 adrenergic receptor (Rattus norvegicus) (P18090 whole entry, looked up): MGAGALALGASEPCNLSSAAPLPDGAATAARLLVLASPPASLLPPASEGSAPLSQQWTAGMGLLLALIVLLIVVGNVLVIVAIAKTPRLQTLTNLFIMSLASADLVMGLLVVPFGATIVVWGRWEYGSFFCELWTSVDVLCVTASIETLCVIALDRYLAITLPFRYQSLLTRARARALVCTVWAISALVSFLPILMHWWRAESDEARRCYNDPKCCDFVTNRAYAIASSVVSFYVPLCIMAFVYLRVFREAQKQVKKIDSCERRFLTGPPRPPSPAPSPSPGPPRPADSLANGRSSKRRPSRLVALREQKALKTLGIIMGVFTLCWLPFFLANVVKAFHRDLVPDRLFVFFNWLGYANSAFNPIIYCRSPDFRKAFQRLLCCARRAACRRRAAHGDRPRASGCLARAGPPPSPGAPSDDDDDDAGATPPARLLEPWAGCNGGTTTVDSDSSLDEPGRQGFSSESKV
In short: (§1)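 Anesthetized rats with a catheterized carotid artery for blood pressure. Heart rate was taken from the pulse signal by cardiotachometer. Tachycardia to isoprenaline (0.2 µg kg-1 iv) was recorded before and after accumulative iv doses of antagonist (0.1 mL 100 g-1). The value is the iv dose giving 50% reduction of the isoprenaline tachycardia.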

Rattus norvegicus [4] = species on record: Rattus norvegicus; assay: Ratio of rat Beta-2 to Beta-1 adrenoceptor antagonism; type: functional
In short: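 Anesthetized, carotid-cannulated rats were given isoprenaline (0.2 µg kg-1 iv) before and after accumulative iv antagonist doses. The β1 value is the iv dose halving the tachycardia, read by cardiotachometer from the pulse. The β2 value is the iv dose halving the depressor response. The ratio compares these two doses.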

Rattus norvegicus [5] = assay: Beta-1-adrenoceptor blockade measured as inhibition of tachycardia caused by isoprenaline in anesthetized rats when administered intravenously; type: functional; conditions: iv
In short: as §1

[6] = target: Beta-1 adrenergic receptor (Rattus norvegicus) (UniProt P18090); assay: Beta-1 adrenergic receptor blockade measured as inhibition of tachycardia caused by isoprenaline in anesthetized rats when administered intravenously; inactive; type: functional
In short: as §1

[7] = target: Beta-2 adrenergic receptor (Rattus norvegicus) (UniProt P10608)
Sequence of Beta-2 adrenergic receptor (Rattus norvegicus) (P10608 whole entry, looked up): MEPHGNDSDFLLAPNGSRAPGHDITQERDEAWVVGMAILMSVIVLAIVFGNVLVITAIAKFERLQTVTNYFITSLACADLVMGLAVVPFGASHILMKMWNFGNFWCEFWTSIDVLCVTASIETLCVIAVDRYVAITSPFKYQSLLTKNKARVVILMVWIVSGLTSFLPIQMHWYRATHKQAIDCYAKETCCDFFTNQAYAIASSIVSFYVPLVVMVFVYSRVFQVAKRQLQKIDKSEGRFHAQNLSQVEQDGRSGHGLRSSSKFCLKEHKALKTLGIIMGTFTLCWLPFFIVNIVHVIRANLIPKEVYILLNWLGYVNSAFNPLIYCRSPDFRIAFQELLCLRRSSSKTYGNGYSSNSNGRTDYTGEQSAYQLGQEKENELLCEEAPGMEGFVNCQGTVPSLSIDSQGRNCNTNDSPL

Sequence of Beta-2 adrenergic receptor (Cavia porcellus) (Q8K4Z4 whole entry, looked up): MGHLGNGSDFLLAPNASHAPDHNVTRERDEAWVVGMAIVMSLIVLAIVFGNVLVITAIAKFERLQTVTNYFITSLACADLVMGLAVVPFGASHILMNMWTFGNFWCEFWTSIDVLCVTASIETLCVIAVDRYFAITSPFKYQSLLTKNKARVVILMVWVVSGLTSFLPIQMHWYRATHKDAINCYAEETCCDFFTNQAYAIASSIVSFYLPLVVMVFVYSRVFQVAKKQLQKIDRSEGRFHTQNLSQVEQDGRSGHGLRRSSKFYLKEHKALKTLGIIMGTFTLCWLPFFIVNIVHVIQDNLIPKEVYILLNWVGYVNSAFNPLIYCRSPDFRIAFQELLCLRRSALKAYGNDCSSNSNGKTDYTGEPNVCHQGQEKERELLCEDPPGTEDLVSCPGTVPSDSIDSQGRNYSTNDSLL
Sequence of Beta-1 adrenergic receptor (Cavia porcellus) (B0FL73 1-467): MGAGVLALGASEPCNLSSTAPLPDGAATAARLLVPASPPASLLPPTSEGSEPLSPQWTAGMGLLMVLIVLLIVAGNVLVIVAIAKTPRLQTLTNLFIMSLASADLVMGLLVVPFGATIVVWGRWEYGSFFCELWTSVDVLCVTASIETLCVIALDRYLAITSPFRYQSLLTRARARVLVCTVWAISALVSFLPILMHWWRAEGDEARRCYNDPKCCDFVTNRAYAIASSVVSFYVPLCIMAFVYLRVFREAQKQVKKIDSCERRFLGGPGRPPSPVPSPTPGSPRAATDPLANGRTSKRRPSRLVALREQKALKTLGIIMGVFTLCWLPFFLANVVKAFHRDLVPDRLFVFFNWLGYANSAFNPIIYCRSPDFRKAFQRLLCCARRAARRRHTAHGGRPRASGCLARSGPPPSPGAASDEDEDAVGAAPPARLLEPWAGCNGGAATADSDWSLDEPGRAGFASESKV

| SMILES | Affinity constant [1] | Affinity constant [2] | ED50 [3] | ED50 [6] | ED50 [7] | Ratio (Rattus norvegicus [4]) | ED50 (Rattus norvegicus [5]) |
| --- | --- | --- | --- | --- | --- | --- | --- |
| CC(C)NC[C@H](O)COc1cccc(OCCOCCOc2cccc(OC[C@@H](O)CNC(C)C)c2)c1 | 0.031 µM | 1 µM | – | – | – | – | – |
| CC(C)NC[C@H](O)COc1ccc(OCCCCCCCCCCCCCCOc2ccc(OC[C@@H](O)CNC(C)C)cc2)cc1 | > 10 µM | 2.2 µM | – | – | – | – | – |
| CC(C)NC[C@H](O)COc1ccc(OCCOCCOCCOc2ccc(OC[C@@H](O)CNC(C)C)cc2)cc1 | 0.03 µM | 0.01 µM | 0.05 mg/kg | – | – | 185 | – |
| CC(C)NC[C@H](O)COc1ccc(OCCOCCOc2ccc(OC[C@@H](O)CNC(C)C)cc2)cc1 | 0.36 µM | 0.01 µM | – | – | – | 192 | 0.052 mg/kg |
| CC(C)NC[C@H](O)COc1ccc(OCCOCCOCCOCCOc2ccc(OC[C@@H](O)CNC(C)C)cc2)cc1 | 0.23 µM | 0.1 µM | 0.282 mg/kg | – | – | > 70 | – |
| CC(C)NCC(O)COc1cccc2ccccc12 (stereo not given) [PROPRANOLOL] | – | – | – | – | – | – | 0.143 mg/kg |
| CC(C)NC[C@H](O)COc1ccc(OCCCOc2ccc(OC[C@@H](O)CNC(C)C)cc2)cc1 | 0.24 µM | 0.2 µM | – | – | – | > 1.74 | 1.15 mg/kg |
| CC(C)NC[C@H](O)COc1ccc(OCCCCCCOc2ccc(OC[C@@H](O)CNC(C)C)cc2)cc1 | > 10 µM | 0.01 µM | – | – | – | 3.3 | 0.776 mg/kg |
| CC(C)NC[C@H](O)COc1ccc(OCCCCCCCCCCCCOc2ccc(OC[C@@H](O)CNC(C)C)cc2)cc1 | 10 µM | 0.1 µM | – | – | – | – | – |
| CC(C)NC[C@H](O)COc1ccc(OCCCCCCCCCCCCCCCCCCCCOc2ccc(OC[C@@H](O)CNC(C)C)cc2)cc1 | 0.42 µM | 2.5 µM | – | – | – | – | – |
| CC(C)NC[C@H](O)COc1cccc(OCCCOc2cccc(OC[C@@H](O)CNC(C)C)c2)c1 | 0.007 µM | 0.7 µM | – | – | – | 1.56 | 0.653 mg/kg |

Further lines, with some results ahead:

| Affinity constant [1] | Affinity constant [2] | ED50 [3] | ED50 [6] | ED50 [7] | SMILES | Ratio (Rattus norvegicus [4]) | ED50 (Rattus norvegicus [5]) |
| --- | --- | --- | --- | --- | --- | --- | --- |
| 0.046 µM | 0.007 µM | – | – | – | CC(C)NC[C@@H](O)COc1ccccc1OCCCCCCCCOc1ccccc1OC[C@@H](O)CNC(C)C | – | – |
| 4e-05 µM | 0.055 µM | 0.029 mg/kg | – | – | CC(C)NC[C@H](O)COc1ccccc1OCCOCCOCCOCCOc1ccccc1OC[C@@H](O)CNC(C)C | 0.55 | – |
| 0.015 µM | 1 µM | – | – | – | CC(C)NC[C@@H](O)COc1ccccc1OCCCCCCCCCCCCOc1ccccc1OC[C@@H](O)CNC(C)C | – | – |
| 0.00064 µM | 0.035 µM | – | – | – | CC(C)NC[C@H](O)COc1ccccc1OCCCOc1ccccc1OC[C@@H](O)CNC(C)C | 0.22 | 0.768 mg/kg |
| 0.4 µM | 0.003 µM | – | – | – | CC(C)NC[C@@H](O)COc1ccccc1OCCCCCCOc1ccccc1OC[C@@H](O)CNC(C)C | 0.13 | 0.399 mg/kg |
| 4.4e-05 µM | 0.65 µM | – | – | – | CC(C)NC[C@H](O)COc1ccccc1OCC(O)COc1ccccc1OC[C@@H](O)CNC(C)C | 0.045 | 0.993 mg/kg |
| 1 µM | 0.2 µM | – | – | – | CC(C)NC[C@@H](O)COc1ccccc1OCCCCCCCCCCCCCCOc1ccccc1OC[C@@H](O)CNC(C)C | – | – |
| 1.5 µM | 0.44 µM | – | – | – | CC(C)NC[C@H](O)COc1ccc(OCCCCCCCCOc2ccc(OC[C@@H](O)CNC(C)C)cc2)cc1 | – | – |
| 0.17 µM | 0.004 µM | 0.491 mg/kg | – | – | CC(C)NC[C@@H](O)COc1ccccc1OCCCCCCCCCCOc1ccccc1OC[C@@H](O)CNC(C)C | 0.26 | – |
| 0.015 µM | 0.15 µM | – | – | – | CC(C)NC[C@H](O)COc1ccccc1OCCOCCOc1ccccc1OC[C@@H](O)CNC(C)C | 0.39 | 0.384 mg/kg |
| 0.00085 µM | 0.06 µM | 0.082 mg/kg | – | – | CC(C)NC[C@@H](O)COc1ccccc1OCCOCCOCCOc1ccccc1OC[C@@H](O)CNC(C)C | 1.35 | – |
| > 10 µM | 0.022 µM | – | inactive | inactive | CC(C)NC[C@H](O)COc1ccc(OCCCCCCCCCCOc2ccc(OC[C@@H](O)CNC(C)C)cc2)cc1 | – | – |
| > 10 µM | 1.5 µM | – | – | – | CC(C)NC[C@@H](O)COc1ccccc1OCCCCCCCCCCCCCCCCCCCCOc1ccccc1OC[C@@H](O)CNC(C)C | – | – |

From ChEMBL document CHEMBL1122437, “beta 1-selective adrenoceptor antagonists. 1. Synthesis and beta-adrenergic blocking activity of a series of binary (aryloxy)propanolamines” (1983)
